Results published in ChEMBL document CHEMBL1154463, “Synthesis and induction of G0-G1 phase arrest with apoptosis of 3,5-dimethyl-6-phenyl-8-(trifluoromethyl)-5,6-dihydropyrazolo[3,4-f][1,2,3,5]tetrazepin-4(3H)-one” (Eur J Med Chem, 2008).
pIC50: −log10 of the molar value. Where a name gives a salt, the structure may show the parent alone. Active and inactive are the calls of the source. The rule behind the calls is not given here.

Columns and labels:
[1] = system: HL-60; assay: human HL60 cells after 48 hrs; conditions: HL-60, 48 h
[2] = system: HL-60; assay: Induction of apoptosis in multidrug resistant human HL60 cells after 48 hrs; type: functional, cell-based; conditions: HL-60, 48 h
Procedure, shortened: (§1)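 Cells exposed 48 h to a range of concentrations, then 2 × 10⁵ cells pelleted (300 × g) and stained with acridine orange and ethidium bromide ([…]). Read by fluorescence microscopy under oil immersion. Apoptosis scored by perinuclear chromatin condensation and apoptotic bodies, counting ≥300 cells. AC50 = concentration giving 50% apoptotic cells. Bars: SE.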

[3] = system: K562; assay: Induction of apoptosis in imatinib mesylate-resistant human K562 cells after 48 hrs; type: functional, cell-based
Procedure, shortened: as §1

[4] = system: K562; assay: Induction of apoptosis in human K562 cells after 48 hrs; type: functional, cell-based; conditions: K562, 48 h
[5] = system: K562; assay: Induction of apoptosis in human K562 cells assessed as accumulation at sub GO-G1 phase accumulation at 50 uM after 24 hrs by flow cytometry; type: functional
Procedure, shortened: (§2)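 K562 cells cultured 24 h and 48 h without compound or at 25, 50 or […] (unit as printed). Cells washed in ice-cold PBS, resuspended at 10⁶/ml in hypotonic propidium iodide ([…])/0.03% v/v NP-40 in 0.1% sodium citrate for 30 min. DNA content read by flow cytometry as single-parameter histograms; G0–G1 and sub-G0–G1 fractions taken as percent of cells.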

[6] = system: K562; assay: Cytotoxicity against imatinib mesylate-resistant human K562 cells after 48 hrs by trypan blue exclusion method; type: functional, cell-based; conditions: K562, 48 h
Procedure, shortened: (§3)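 2 × 10⁵ cells in 1 ml complete medium treated with a range of concentrations, added as freshly prepared DMSO solution (final DMSO ≤0.3% v/v), for 48 h. Viable cells counted and expressed as percent of untreated control proliferation; IC50 = concentration inhibiting 50% of growth, from 48 h exposure. Bars: SE.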

[7] = system: HL-60; assay: Cytotoxicity against human HL60 cells after 48 hrs by trypan blue exclusion method; type: functional, cell-based; conditions: HL-60, 48 h
Procedure, shortened: as §3

[8] = system: K562; assay: Cell cycle arrest in human K562 cells assessed as accumulation at GO-G1 phase at 50 uM after 24 hrs by flow cytometry; type: functional
Procedure, shortened: as §2

[9] = system: K562; assay: Induction of apoptosis in human K562 cells assessed as accumulation at sub GO-G1 phase accumulation after 24 hrs by flow cytometry; type: functional, cell-based
Procedure, shortened: as §2

[10] = system: K562; assay: Induction of apoptosis in human K562 cells assessed as accumulation at sub GO-G1 phase accumulation at 50 uM after 48 hrs by flow cytometry; type: functional
Procedure, shortened: as §2

[11] = system: K562; assay: Cell cycle arrest in human K562 cells assessed as accumulation at GO-G1 phase at 50 uM after 48 hrs by flow cytometry; type: functional
Procedure, shortened: as §2

[12] = system: K562; assay: Cell cycle arrest in human K562 cells assessed as accumulation at GO-G1 phase after 24 hrs by flow cytometry; type: functional, cell-based
Procedure, shortened: as §2

[13] = system: HL-60; assay: Cytotoxicity against multidrug-resistant human HL60 cells after 48 hrs by trypan blue exclusion method; type: functional, cell-based; conditions: HL-60, 48 h
Procedure, shortened: as §3

[14] = system: HL-60; assay: Induction of apoptosis in human HL60 cells after 48 hrs; type: functional, cell-based; conditions: HL-60, 48 h
Procedure, shortened: as §1

[15] = system: K562; assay: Cytotoxicity against human K562 cells after 48 hrs by trypan blue exclusion method; type: functional, cell-based; conditions: K562, 48 h
Procedure, shortened: as §3

Question: What does the source list for COc1cccc2c1C(=O)c1c(O)c3c(c(O)c1C2=O)C[C@@](O)(C(C)=O)C[C@@H]3O[C@H]1C[C@H](N)[C@H](O)[C@H](C)O1 [DAUNORUBICIN]?
Answer: AC50 [1]: 0.1 µM; AC50 [2]: 38 µM

Question: With CS(=O)(=O)OCCCCOS(C)(=O)=O as the compound, how does the Activity [3] read?
Answer: The Activity was “Active”.

Question: How did the AC50 [4] turn out when Cc1ccc(NC(=O)c2ccc(CN3CCN(C)CC3)cc2)cc1Nc1nccc(-c2cccnc2)n1 [IMATINIB MESYLATE] was run?
Answer: Its AC50 is 62 µM.

Question: For CN1N=Nc2c(C(F)(F)F)nn(-c3ccccc3)c2N(C)C1=O, which AC50 [4] is on record?
Answer: Its AC50 is 57 µM.

Question: What about the AC50 [2] of the same compound?
Answer: The AC50 was 38 µM.

Question: And the Activity [5]?
Answer: Its Activity is 5%.

Question: And the pIC50 [6]?
Answer: The pIC50 was 4.42.

Question: And the AC50 ([3]; K562, 48 h)?
Answer: The AC50 was 62 µM.

Question: What about the pIC50 [7] of the same compound?
Answer: Its pIC50 is 4.68.

Question: What about the Activity [8] of the same compound?
Answer: The Activity was 60.7%.

Question: What about the Activity [9] of the same compound?
Answer: The Activity was “inactive”.

Question: And the Activity [10]?
Answer: Its Activity is 52.2%.

Question: And the Activity [11]?
Answer: Its Activity is 28.7%.

Question: What about the Activity [12] of the same compound?
Answer: Its Activity is “Dose-dependent effect”.

Question: And the pIC50 [13]?
Answer: Its pIC50 is 4.52.

Question: And the AC50 [14]?
Answer: Its AC50 is 36 µM.

Question: What about the pIC50 [15] of the same compound?
Answer: Its pIC50 is 4.40.

Question: What does the source list for COc1cc([C@@H]2c3cc4c(cc3[C@@H](O[C@@H]3O[C@@H]5CO[C@@H](C)O[C@H]5[C@H](O)[C@H]3O)[C@H]3COC(=O)[C@H]23)OCO4)cc(OC)c1O [ETOPOSIDE]?
Answer: AC50 [2]: > 400 µM; AC50 [14]: 0.4 µM
